Compound activity as filed in PubChem BioAssay.
Most compounds without a hit are left out; they make up all but 0.79% or so of the library.
PKA-R2B act – activators of PKA-R2B holoenzyme, primary screen, biochemical, fluorescence polarization, Cy5-IP20, human; PKA-R2B holoenzyme dissociation; R2B truncated from residue 108, S112A mutant; 0% DMSO only, 100% 113 µM cGMP; hit rate 0.079% among 340,000; cAMP-dependent protein kinase catalytic subunit beta (Homo sapiens) + cAMP-dependent …; activation, % at 11.4 µM;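 active = activation above a cutoff set at the mean over all compounds plus 3 SD, cut at about 18% in these data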;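 also: higher means more holoenzyme dissociation and a rise in polarization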
UCH37 inh – inhibitors of human UCH37 deubiquitinase, primary screen, biochemical, Ub-AMC cleavage, fluorescence | Ubiquitin carboxyl-terminal hydrolase isozyme L5 (Homo sapiens), Q9Y5K5 | purified proteasome/UCH37 | inhibition, % (test concentration not listed) | hit rate 0.33% among 330,000;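 active = mean inhibition over replicate wells above about 20%, limit read from the data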;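 also: 0% = compound-free wells with enzyme and 100% = wells lacking proteasome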
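assay system = human UCH37 enzyme supplied as purified proteasome complex | amount = proteasome at 0.15 nM in the dispensed enzyme solution | schedule = 30 min compound-proteasome preincubation then 25 min substrate reaction, room temperature | measured by = fluorescence, ex 355 nm, em 460 nm | benchmarks = no-proteasome wells (full inhibition) and compound-free wells (no inhibition)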
Rin1-Abl PPI inh – inhibitors of Rin1-Abl protein binding, primary screen, biochemical, TR-FRET; Tyrosine-protein kinase ABL1 (Homo sapiens) + Ras and Rab interactor 1 (Homo sapiens), …; inhibition, % at 7.35 µM; hit rate 0.4% among 360,000; in the data active = inhibition above about 5%, passing the limit was not always enough
PKA-R1A act – activators of PKA-R1A holoenzyme, primary screen, biochemical, fluorescence polarization, Cy5-IP20, bovine R1A, mouse PKAc; AID 504707, 2011; cAMP-dependent protein kinase type I-alpha regulatory subunit (Bos taurus) + …; activation, % at 11.4 µM; hit rate 0.083% among 340,000; PKA-R1A dissociation; scaled: DMSO 0%, 113 µM cGMP 100%;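 active = percent activation above the mean of all tested compounds plus 3 SD, cut at about 19% in these data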;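 also: higher means more PKAc released from R1A so a rise in polarization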
Numbers without * were called inactive; x = no result shown.

SMILES	PKA-R2B act	UCH37 inh	Rin1-Abl PPI inh	PKA-R1A act
O=[N+]([O-])c1ccc(N2CCCCC2)s1	-2	20*	-20	-7
COc1cccc(-c2nnc(SC(C(=O)c3c[nH]c4ccccc34)c3ccccc3)n2C)c1 (stereo not given)	-6	29*	-2	-11
O=C(O)c1ccc2c(c1)[C@@H]1C=CC[C@@H]1[C@H](c1ccccn1)N2	-2	14	21*	-14
C(=NNc1nc(N2CCCC2)nc(N2CCCC2)n1)c1cccnc1	x	3	x	x
COc1ccc(OCc2cc(C(=O)NC3CCOCC3)no2)c2ccccc12	-14	24*	-6	-11
COc1ccc(O)c(C2(O)C(=O)c3ccccc3C2=O)c1	-11	0	-1	-8
COc1cc([N+](=O)[O-])cc(C=NNC(=O)C(O)(c2ccccc2)c2ccccc2)c1O	x	12	x	x
CC(=O)Oc1ccc(OC(C)=O)c(SCCCCCCl)c1	4	3	1	-4
Cc1nnc(NC(=O)c2cccc(S(=O)(=O)N3CCc4ccccc43)c2)s1	-7	27*	5	3
COc1ccc(OC)c(S(=O)(=O)N2CCCCCC2)c1	-3	3	-2	-2
CSc1nc(-c2ccccc2)cc(C)c1C#N	-9	-20	-1	5
COc1cc2nc(N3CCNCC3)nc(N)c2cc1OC	0	-144	8.2*	-3
Cc1cc2cc(CNC(=S)Nc3ccc(OC(F)F)cc3)ccc2[nH]1	6	3	-2	-11
Cc1ccc(-c2nonc2NC(=O)c2ccco2)cc1	0	3	-1	-8
C[n+]1cn(CC(O)COCc2ccccc2)c2ccccc21 (stereo not given)	-1	0	-1	1
Cn1cccc1Cc1nnc(SCC(N)=O)n1CCc1ccccc1	-12	2	-2	14
CCCN(C)C[C@H]1Oc2ncc(Br)cc2C(=O)N([C@@H](C)CO)C[C@@H]1C	-4	x	-5	2
CCn1nc(C(=O)OCC(=O)Nc2ncc(Cl)c(C)c2Cl)c2ccccc2c1=O	-5	2	1	4
O=C1c2ccccc2C(=O)N1/N=C/c1ccc(O)c(O)c1O	-2	x	65*	2
c1ccc(C2=NOC(c3nnc(-c4ccccc4)o3)C2)cc1 (stereo not given)	1	33*	-2	8
O=C(Cn1cnc2c(cnn2-c2ccc(F)cc2)c1=O)N1CCN(c2ccccc2F)CC1	-2	0	-2	-2
O=c1cc(-c2ccc(O)c(O)c2)oc2cc(O[C@@H]3O[C@H](CO)[C@@H](O)[C@H](O)[C@H]3O)cc(O)c12	-11	6	24*	-14
O=[N+]([O-])c1ccccc1N=Nc1ccc(O)cc1O	x	21*	-2	x
Cc1cc(C)cc(SCc2noc(C(=O)NC(C)C)c2C(=O)O)c1	-4	x	-1	7
O=C(N/N=C/c1ccncc1)c1cccs1	0	x	-2	6
SMILES	PKA-R2B act	UCH37 inh	Rin1-Abl PPI inh	PKA-R1A act
O=C(COc1ccccc1F)NCCc1ccc2c(c1)OCCO2	2	5	2	-4
CN(CC(=O)Nc1ccccc1Cl)C(=O)COC(=O)c1cccs1	5	5	3	2
NC(=O)CCn1c(C(=O)c2ccc(Cl)cc2)c2ccccc2[n+]1[O-]	3	28*	0	-2
Cc1cccc(OCC(=O)Nc2ccc(C(=O)NCC(C)C)cc2)c1	-3	1	-3	5
N#C/C(=C(/O)c1ccco1)c1nc2ccccc2s1	-5	20*	1	2
Cc1ccc(N2C(=O)[C@@H]3[C@H](C2=O)C2c4ccccc4C=CN2[C@@H]3C(=O)c2ccco2)cc1 (stereo not given in full)	-4	4	0	-7
COCCCN(Cc1cc(OC)c(OC)c(OC)c1)C(=S)Nc1cccc(SC)c1	11	x	2	-4
NC(=NOC(=O)c1cccc([N+](=O)[O-])c1)c1cccnc1	x	3	x	x
Cc1ccc(Nc2cc(=O)[nH]c(=O)[nH]2)cc1C	13	-1	-2	-4
CC(=O)N1CCN(c2nnc(-c3ccccc3)c3ccccc23)CC1	0	2	-3	-1
CC(=O)c1cn(CC(=O)Nc2ccc(C)cc2)c2ccccc12	-18	20*	-3	-19
CC1CCCN(c2cc(N(C)CCO)c([N+](=O)[O-])c3nonc23)C1 (stereo not given)	-9	22*	-12	3
Fc1cc2ncn(Cc3ccccc3)c2cc1F	-4	25*	1	0
COc1cc(S(=O)(=O)N2CCOCC2)ccc1NC(=O)CSc1nnc(N)s1	-6	30*	-2	0
CCn1cc(/C=C/c2cc[n+](C)cc2)c2ccccc21	-5	20*	-126	4
CC1NC(=O)NC1CCCCCC(=O)NCCc1ccccc1 (stereo not given)	0	3	83*	-3
O=S(=O)(O)c1cccc(N=Nc2c(O)ccc3ccccc23)c1	-5	22*	-8	-10
CCOC(=O)/C(C#N)=C1/C=CN(C)C(C)=N1	-3	21*	0	0
COc1ccc2nc(N3CCCCC3)c(/C=C3\SC(=S)NC3=O)cc2c1	7	7	6.6*	4
CC1Oc2ccccc2N(CC(=O)NCCc2ccccc2)C1=O (stereo not given)	6	0	2	-8
CN(C1=C(NC(=O)c2ccccc2)C(=O)c2ccccc2C1=O)C1CCS(=O)(=O)C1 (stereo not given)	-4	49*	-4	-18
O=C(NCCc1ccc(C(F)(F)F)cc1)C1COc2ccccc2O1 (stereo not given)	8	5	0	10
C=CCn1cc(/C=C/c2cc[n+](C)cc2)c2ccccc21	-7	22*	-76	-6
COc1cc2nc(N3CCN(c4cc(C)ccc4C)CC3)nc(N)c2cc1OC	-8	-64	3	-11
Nc1cc(C(=O)OCC(=O)N2CCOCC2)ccc1Cl	0	-27	-2	6
CCC(=O)n1nc(-c2ccccc2)nc1N	7	23*	4	-7
COc1ccccc1NC(=O)C(=O)NN=Cc1ccc([N+](=O)[O-])s1	x	2	x	x
CCc1sc(N(C(=O)Cc2ccccc2)c2ccc(F)cc2)nc1-c1ccccc1	3	24*	2	-5
Cc1ccc(S(=O)(=O)NN2C(=O)/C(=C/c3ccc(C(=O)O)cc3)SC2=S)cc1	5	21*	-1	-3
